Assay outcomes (PubChem BioAssay)
In the library only some 4% were active in any assay of this set; here they are far more common.
OX1R antag-1: OX1R (HCRTR1) antagonists, primary screen, fluorescence, CHO/OX1R cells, Fluo-8 calcium, orexin A; Fluo-8 calcium fluorescence; inhibition, % at 5 µM; 0.43% of 330,000 active; AID 434989, 2010;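 active = inhibition above its plate's threshold, mean inhibition of all tested compounds on the plate plus 3 SD, cut at about 37% in these data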;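 note: 0% = orexin A challenge wells and 100% = SB-334867-A antagonist wells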
TAAR1 agonist: human TAAR1 agonists, primary screen, Fluo-8 calcium fluorescence, CHO RD-HGA16 cells. vehicle wells 0%, saturating PEA agonist 100%. activation, % at 3 µM. 0.99% of 360,000 active;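 active = activation above the mean activation of all test compounds in the run plus 3 SD, cut at about 38% in these data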
Target sequence (Q96RJ0 whole entry, looked up): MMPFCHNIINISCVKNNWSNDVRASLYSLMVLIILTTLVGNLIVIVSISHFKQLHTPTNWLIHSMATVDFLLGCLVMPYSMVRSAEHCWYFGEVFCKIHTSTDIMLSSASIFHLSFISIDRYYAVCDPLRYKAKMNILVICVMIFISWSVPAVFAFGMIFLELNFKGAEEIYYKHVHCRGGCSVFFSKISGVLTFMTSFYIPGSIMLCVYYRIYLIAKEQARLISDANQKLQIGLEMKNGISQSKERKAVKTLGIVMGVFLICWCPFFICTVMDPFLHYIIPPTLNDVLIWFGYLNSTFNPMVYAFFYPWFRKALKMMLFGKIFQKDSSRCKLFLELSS
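Test system: RD-HGA16 (CHO) cells co-expressing Gα16 and hTAAR1; dosing: one-point dosing at 3 µM (nominal); timing: 17-24 h seeding, 75 min 37 °C dye, 30 min RT; signal: kinetic Fluo-8 calcium fluorescence; read-out basis: % activation relative to PEA EC100 response; controls: DMSO and PEA EC100; replicates: n 1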
CHO parental Ca: ATP-evoked calcium signal inhibitors, parental CHO, primary screen, counter-screen for OX1R antagonist project, cell-based, fluorescence, Fluo-8 calcium dye; parental CHO-K1, ATP-induced calcium, Fluo-8 fluorescence; inhibition, % at 5.6 µM; 0.63% of 330,000 active;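 active = inhibition above that plate's mean sample inhibition plus 3 SD, cut at about 26% in these data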;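 note: 0% = ATP-challenged DMSO wells and 100% = DMSO wells without ATP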
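Material: Parental CHO cells | Reagent: ATP | Compound dosing: Single nominal dose of 5.6 µM per compound | Detection: Intracellular calcium via Fluo-8 no-wash fluorescent dye | Read-out: % inhibition of ATP-induced calcium mobilization | Benchmarks: Low control ATP plus DMSO, high control DMSO only | Replicates: Singlicate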
TAAR1 antag: human TAAR1 antagonists, primary screen, Fluo-8 calcium fluorescence, CHO RD-HGA16 cells; AID 624466, 2012; 1.5% of 360,000 active; antagonist; Trace amine-associated receptor 1 (Homo sapiens), Q96RJ0; inhibition, % at 3 µM;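 active = inhibition above a per-plate cutoff, the mean inhibition of test compounds on that plate plus 3 SD, cut at about 49% in these data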;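 note: 0% = DMSO plus EC80 beta-PEA response and 100% = DMSO alone without agonist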
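Assay system: CHO-derived RD-HGA16 cells stably expressing human TAAR1 plus Gα16. Timing: 140 s kinetic read after compound, 140 s after agonist. Technique: kinetic Fluo-8 calcium fluorescence measurement. Measure: % inhibition of agonist calcium response.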
OX1R antag-2: antagonists of human orexin 1 receptor (OX1R) | OX1R-expressing cells, FRET antagonist read-out | AID 485270, 2010 | inhibition, % at 6.6 µM | 1.8% of 330,000 active | Orexin/Hypocretin receptor type 1 (Homo sapiens), O43613; in the data active = inhibition mostly above about 38%, no sharp cut-off; inactive = mostly below about 40%;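 note: 0% = agonist challenge alone and 100% = reference antagonist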
nonsel antag count: nonselective antagonists in TAAR1 counter-screen cells, counter-screen for hTAAR1 antagonist project, cell-based, fluorescence, calcium; shares compounds with TAAR1 antag; counterscreen cell line, antagonist mode; inhibition, % at 3 µM; 77% of 2,400 active; AID 651780, 2012; in the data active = inhibition above about 22%;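 note: CHO-Ga16 host cells stimulated with ATP at an EC80 level; 0% = agonist EC80 plus vehicle and 100% = vehicle without agonist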
TAAR1 ant conf: human TAAR1 antagonists, retest of hits, confirmation, cell-based, fluorescence. 40% of 2,400 active. shares compounds with TAAR1 antag. AID 651785, 2012. inhibition, % at 3 µM. TAAR1-expressing cells, fluorescence antagonist read-out; in the data active = inhibition above about 49%;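 note: CHO-Ga16 host cells challenged with agonist PEA near its EC80; 0% = agonist at EC80 plus vehicle and 100% = vehicle with no agonist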
Ga16 nonsel ag: calcium activation in Ga16-expressing cells, counter-screen for TAAR1 antagonist project, cell-based, fluorescence. agonist counterscreen. shares compounds with TAAR1 antag. 18% of 2,400 active. activation, % at 3 µM. AID 651953, 2012; in the data active = activation above about 12%;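 note: 0% = vehicle wells and 100% = saturating stimulus response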
TAAR1 ag counter: TAAR1 activation by candidate antagonists – cell-based, fluorescence, counter-screen for TAAR1 antagonist project; shares compounds with TAAR1 antag; hTAAR1 cell line, agonist mode; activation, % at 3 µM; 2% of 2,400 active; in the data active = activation above about 37%;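 note: CHO cells stably expressing TAAR1 with calcium dye readout; 0% = DMSO vehicle and 100% = full agonist response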
Active calls of the source: *; x = not tested or not shown.

SMILES	OX1R antag-1	TAAR1 agonist	CHO parental Ca	TAAR1 antag	OX1R antag-2	nonsel antag count	TAAR1 ant conf	Ga16 nonsel ag	TAAR1 ag counter
COc1ccc(CCNC(=O)c2cccs2)cc1OC	3	0	-1	-1	10	x	x	x	x
CC1=C(C(=O)N(C)C)CC(CC(=O)NCC2CCCCC2)C(=O)N1Cc1ccc(F)cc1 (stereo not given)	x	0	x	-1	x	x	x	x	x
CCOc1ccc(Nc2nnc(Cc3ccc(OC)cc3)c(=O)[nH]2)cc1	-14	5	-8	13	15	x	x	x	x
CC1=C(CC[C@@H](C)CO)OC2CC3C4CCC5CC(O)CCC5(C)C4CC(=O)C3(C)C12 (stereo not given in full)	-27	17	-18	76*	13	29*	52*	11	19
O=C(Cc1cn(Cc2ccccc2)c2ccccc12)Nc1ccc(Nc2cccnc2)cc1	x	0	x	19	x	x	x	x	x
C[C@@H]1CN([C@@H](C)CO)C(=O)CCCn2cc(nn2)CO[C@H]1CN(C)C(=O)Nc1ccc(-c2cccs2)cc1	x	4	x	-17	x	x	x	x	x
N#Cc1c(-c2cccc(Br)c2)cc(-c2cccnc2)nc1N	-12	5	-11	56*	40	21	38	7	11
OC1(C#Cc2c(-c3ccsc3)sc3ccccc23)CCCCC1	x	2	x	9	x	x	x	x	x
CC(=O)N1CCN(C(=O)COC(=O)c2oc3ccccc3c2C)CC1	-6	0	-4	-1	3	x	x	x	x
c1ccc(CCNc2nc(-c3ccncc3)nc3ccccc23)cc1	-25	2	-29	67*	8	27*	41	8	4
CCN(CC(=O)Nc1ccc2c(c1)OCCO2)C(=O)c1ccc(CS(C)(=O)=O)cc1	-13	2	-12	-7	9	x	x	x	x
CCN1C(c2ccccc2)C(C)C(=O)C(C)C1c1ccccc1 (stereo not given)	-17	0	2	52*	8	13	-6	-1	-5
Cc1ccccc1CN1CCN(C(=O)[C@H]2O[C@@H](n3cnc(C(N)=O)n3)[C@H](O)[C@@H]2O)CC1	x	3	x	-11	x	x	x	x	x
CCc1noc(C)c1C(=O)Nc1nc(-c2ccc(NC(C)=O)cc2)cs1	-1	18	-3	70*	58*	29*	48	22*	31
COc1ccccc1-c1cccc(-c2nc(C(=O)Nc3nccs3)cc3c2[C@H](CCO)N(C(C)=O)C3)c1	x	7	x	71*	x	30*	51*	7	5
Cc1cc(C)c(C#N)c(N2CCN(CCOc3ccc(Cl)cc3)CC2)n1	-43	9	-13	57*	15	34*	31	6	3
CCOc1ccc(CNC(=O)C2CCCN(S(=O)(=O)N3CC(C)CC(C)C3)C2)cc1OC (stereo not given)	-32	1	-31	-10	9	x	x	x	x
O=C(c1cccc([N+](=O)[O-])c1)N(c1ccccn1)c1ccccn1	9	-1	-1	-8	13	x	x	x	x
C#CCOc1ccccc1/C=N/NC(=O)c1ccccc1OCc1ccccc1	-19	0	-25	56*	1	16	36	3	4
O=C1c2ccccc2C(c2nnnn2Cc2ccccc2)N1CCc1ccccc1F (stereo not given)	x	16	x	68*	x	29*	51*	9	9
CCOC(=O)C1CCCN(C(=O)Cn2nc(C)c3c(C)n(-c4ccccc4)nc3c2=O)C1 (stereo not given)	-27	-2	-10	-20	10	x	x	x	x
COc1cccc(NC(=O)C(OC(=O)c2cnc(C)cn2)c2ccccc2)c1 (stereo not given)	-17	-1	-17	-4	4	x	x	x	x
